Compound activity from PubChem.
697 NFkB inh: lowers PMA/ionomycin-induced NF-kB signal in 697 B cells; 697 B-cell NF-kB luciferase reporter, 16 h; 330,000 compounds, 0.33% hits; inhibition, % at 4 µM; AID 435022; in the data active = inhibition above about 35%
UPR XBP1 act: activators of adaptive arm of unfolded protein response (XBP1); CHO-XBP1 luciferase reporter, IRE1-XBP1 UPR activation, luminescence; percent of tunicamycin response, DMSO as zero; activation, % at 20 µM; 330,000 compounds, 0.33% hits; AID 463104;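 active = versus positive control, 20 µM dose yields 30% or more activation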
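Material: CHO-XBP1 cells stably carrying IRE1-XBP1-driven luciferase reporter / Amount: 1000 cells per well / Compound: 20 µM, 1% DMSO / Times: 6 h treatment, 37 °C / Detection: luciferase luminescence / Measure: % activation of reporter signal versus tunicamycin and DMSO controls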
Jurkat NFkB inh: inhibitors of the PMA/ionomycin-induced NF-kB reporter in Jurkat cells | PMA/ionomycin-induced NF-kB luciferase reporter, luminescence | inhibition, % at 4 µM | AID 435003 | 330,000 compounds, 0.53% hits; in the data active = inhibition above about 50%
CHOP UPR activ: apoptotic UPR (CHOP) activation. activation, % at 10 µM. AID 449763. CHO-CHOP luciferase reporter, luminescence; percent of tunicamycin response over DMSO baseline. 330,000 compounds, 0.34% hits;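 active = at 10 µM dose, activation of 40% or more, normalized to positive control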
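Test system: CHO CHOP reporter cells. Input: 500 CHO-CHOP cells per well. Medium: F12 with 10% FBS. Technique: luciferase luminescence. Measure: percent activation relative to tunicamycin control. Dosing: 10 µM compound, 0.5% DMSO. Timing: 16-18 h cell attachment, then 6 h compound exposure, 37 °C.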
CHOP inhibitor: inhibitors of CHOP induction in ER stress response; CHO-K1 CHOP-promoter luciferase, tunicamycin-induced, 15-18 h; inhibition, % at 10 µM; 220,000 compounds, 3.8% hits; AID 2732;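 active = compounds that reduced the stress-induced luciferase reporter signal by more than about 70% of percent inhibition, limit read from the data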
Gli-Sufu block: Gli-Sufu pathway antagonism | Sufu-KO-LIGHT fibroblasts, Gli luciferase reporter luminescence | inhibition, % at 5 µM | 340,000 compounds, 0.74% hits | AID 588413;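 active = inhibition above about 55%, limit read from the data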
Numbers stand for hits; 0 = inactive; - = not tested or not shown; ! = not confirmed by another sample. An excerpt weighted towards active compounds, which were near 3.9% of everything screened.

SMILES	697 NFkB inh	UPR XBP1 act	Jurkat NFkB inh	CHOP UPR activ	CHOP inhibitor	Gli-Sufu block
COc1cc(C(=O)N/N=C2\CCS(=O)(=O)c3ccc(F)cc32)cc(OC)c1OC	0	0	0	0	73.0	0
COc1ccc(NC(=O)CN(C)CC(=O)N2CCCCCC2)cc1	0	0	0	0	-	0
Cc1cc(C)cc(NC(=O)COc2coc(CN3CCc4ccccc4C3)cc2=O)c1	0	0	0	0	-	0
O=C(Nc1ccc(OC(F)(F)F)cc1)C1CCCCN1S(=O)(=O)c1ccccc1 (centres undefined)	0	0	0	0	-	0
O=C(Cn1cc2c(n1)CCCC2)Nc1cc(-c2cccc(Cl)c2)no1	0	0	0	0	95	0
CC(C)c1ccccc1NC(=O)CNCCc1ccc(C(F)(F)F)cc1	0	0	0	0	76	0
Cc1ccnc(NC(=O)c2cccc(OC(F)F)c2)n1	0	0	0	0	-	-
Cc1ccc(N2CCN(CC(O)COc3cccc(C)c3)CC2)cc1 (centres undefined)	0	0	0	0	0	0
Cc1ccc(-c2nc(N)n(C(=O)Cc3ccccc3)n2)cc1	0	0	0	0	86	0
Cc1ccc(NC(=O)CSc2nc3ncc(Cl)cc3[nH]2)c(C)c1	0	0	0	0	-	0
C/C(=N/Nc1ccc([N+](=O)[O-])cc1)c1ccc(C)cc1C	0	0	0	0	94	0
Cc1ccccc1Cn1c(=O)n(Cc2ccco2)c(=O)c2ccccc21	0	0	0	0	87.5	0
O=S(=O)(c1ccc(-c2csc(Nc3ccc(F)cc3)n2)cc1)N1CCCC1	0	0	0	0	90	0
Cc1cc(Cl)ccc1OCC(=O)n1cc(C(=O)c2cc(Cl)ccc2O)cn1	0	0	0	0	77	-
CCN(CC)S(=O)(=O)c1ccc(N2CCN(C)CC2)c(NC(=O)c2cc(=O)c3ccccc3o2)c1	0	0	0	0	-	0
CCc1ccc2c(c1)C1(NN=C(c3ccc(C)cc3)S1)C(=O)N2 (centres undefined)	0	0	0	0	87.7	0
COc1ccc(/C=N/NC(=O)c2csc(-n3nc(C)cc3C(F)(F)F)n2)cc1	0	0	0	0	79.1	0
FCCCOc1ccc(-c2nccc(-c3ccc(Cl)cc3)n2)cc1	0	0	0	0	78	0
CCOC(=O)/C(=C\c1cccnc1)C(=O)c1cc(C(C)=O)c(Nc2ccccc2)s1	0	0	0	0	-	60
CN(CC(=O)Nc1ccccc1Cl)C(=O)Cn1nnc(-c2ccc(F)cc2)n1	0	0	0	0	-	0
COC(=O)c1cc(C(=O)Nc2nc3ccccc3[nH]2)cc([N+](=O)[O-])c1	0	0	0	0	-	0
COc1ccc(-c2cc(C(=O)N3CCN(c4ccccc4O)CC3)c3ccccc3n2)cc1OC	0	0	0	0	-	0
O=C(CC1SC(=O)N(Cc2ccccc2Cl)C1=O)Nc1nccs1 (centres undefined)	0	0	0	0	0	0
COC(=O)c1c(C)oc2ccc(N(C(=O)c3ccncc3)S(=O)(=O)c3ccc4ccccc4c3)cc12	0	0	0	0	0	0
COc1cc2c(C(=O)N(C)c3ccc(F)cc3)cn(C)c(=O)c2cc1OC	0	0	0	0	-	0
SMILES	697 NFkB inh	UPR XBP1 act	Jurkat NFkB inh	CHOP UPR activ	CHOP inhibitor	Gli-Sufu block
Cc1cccc(N(CC(O)CON=C2c3ccccc3-c3ccccc32)S(C)(=O)=O)c1 (centres undefined)	0	0	0	0	70	0
CCOc1cc(/C=N\NC(=O)c2ccc(NC(=O)C(C)(C)C)cc2)ccc1OC(=O)c1cccc(C)c1	0	0	0	0	0	0
CN1CCN(CCCN2c3ccccc3Sc3ccc(C(F)(F)F)cc32)CC1	0	0	0	0	96!	0
COc1ccc(N(CC(=O)NC(C)(C)C)C(=O)CCC(=O)Nc2nccs2)c(OC)c1	0	0	0	0	-	0
CC(C)Nc1ncnc2ccc(Br)cc12	0	0	0	0	79	0
COc1cccc(NC(=O)CN2C(=O)NC3(CCCc4ccccc43)C2=O)c1 (centres undefined)	0	0	0	0	-	0
Cn1c(=O)c2c(ncn2CC(=O)OCC(=O)Nc2ccccc2)n(C)c1=O	0	0	0	0	0	0
CC(C)(C)c1ccc(NC(=O)Nc2ccc3ccccc3n2)cc1	0	0	0	0	85.3	0
CCN1c2ccccc2N(C)C1(C)c1ccccc1 (centres undefined)	-	-	-	-	0	0
COc1ccc(-c2nc(CSCC(=O)NCc3ccc4c(c3)OCO4)c(C)o2)cc1	0	0	0	0	80	0
CS(=O)(=O)N(CC(O)CON=C1c2ccccc2-c2ccccc21)c1ccc(F)cc1 (centres undefined)	0	0	0	0	73	0
COC(=O)c1c(NC(=O)COC(=O)c2ccc(C)s2)sc2c1CCCCC2	0	0	0	0	72	0
CCCc1cc(-c2n[nH]c(=S)n2C(C)c2ccccc2)cs1 (centres undefined)	0	0	0	0	95.8	0
CCN(CC)S(=O)(=O)c1ccc(C(=O)/C=C/c2ccc(-c3ccc([N+](=O)[O-])cc3)o2)cc1	0	0	0	0	0	0
O=C(CCc1ccccc1)Nc1nnc(-c2ccc3c(c2)CCCC3)o1	0	0	0	0	94.2	0
CC1COc2ccccc2N1S(=O)(=O)c1cc(Cl)ccc1Cl (centres undefined)	0	0	0	0	-	0
Cc1ccc(S(=O)(=O)n2nc(OC(=O)C3CCCCC3)cc2N)cc1	0	0	0	0	0	0
Cc1ccccc1OCC(O)CN1CCN(c2ccc(Cl)cc2)CC1 (centres undefined)	0	0	0	0	82	0
CCCCn1c(/N=C/c2ccc(N(C)C)cc2)nc2ccccc21	0	0	0	0	0	0
O=C1CCc2cc(NS(=O)(=O)c3ccc(Br)cc3)cc3c2N1CC3	0	0	0	0	-	0
O=C1NCCN1c1ccccc1	-	-	-	-	-	0
CC(C)(C)c1ccc(C(=O)NNC(=S)NC(=O)c2cccnc2)cc1	0	0	0	0	-	0
COc1cc(OC)cc(C(=O)Oc2c(CN3CCOCC3)cc(Cl)c3cccnc23)c1	0	0	0	0	0	0
Cc1cc(C)c(C)c(S(=O)(=O)N2CCN(c3ccccn3)CC2)c1C	0	0	0	0	-	0
FC(F)(F)c1cccc(N2CCN(C(=S)NC3CCCC3)CC2)c1	0	0	0	0	81	0
SMILES	697 NFkB inh	UPR XBP1 act	Jurkat NFkB inh	CHOP UPR activ	CHOP inhibitor	Gli-Sufu block
CCc1nnc(NC(=O)CSc2nc(-c3ccccc3)c(-c3ccccc3)o2)s1	0	0	0	0	84	0
CCC(=O)Nc1ccc(NC(=S)NC(=O)c2cc3ccccc3o2)cc1	0	0	0	0	0	0
O=c1[nH]cnc2c1sc1nc3c(c(-c4ccc(Cl)cc4)c12)CCC3	0	0	0	0	85.4	0
Cc1sc2nc(CSc3ccc([N+](=O)[O-])cc3)[nH]c(=O)c2c1C	0	0	0	0	0	-
Cc1ccc(N(Cc2cc(=O)[nH]c3ccccc23)C(=O)c2ccco2)cc1	0	0	0	0	72	0
COCCN(C(=O)CSc1nc2ccc(OC)cc2[nH]1)c1c(N)n(Cc2ccccc2)c(=O)[nH]c1=O	0	0	0	0	-	0
